In ChEMBL document CHEMBL2169850, “3,6-bis(3-alkylguanidino)acridines as DNA-intercalating antitumor agents” (Eur J Med Chem, 2012):
Calls of active or inactive are those of the source. No cut-off for these calls is given here.

Key:
[1] = tested on: HL-60; assay: Drug uptake in human HL60 cells with normal morphology at 50 uM incubated for 18 hrs by fluorescence microscopy; format: ADME, cell-based; details: hl-60, 18 h
Summary of the method: (§1)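 HL-60 cells were treated with 50 µM compound for 18 h, washed with PBS, resuspended in HBSS and mounted as native slides. Cells were imaged by inverted fluorescence microscopy at 40×, with excitation 360/40 and emission 470/40. The fluorescence channel was merged with brightfield images.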

[2] = tested on: HL-60; assay: Drug uptake in human HL60 cells with necrotic morphology at 50 uM incubated for 18 hrs by fluorescence microscopy; format: ADME, cell-based; details: hl-60, 18 h; summary of the method: as §1
[3] = tested on: HL-60; assay: Induction of apoptosis in human HL60 cells at 5 to 25 uM incubated for 24 hrs by AnnexinV/propidium iodide staining method; format: functional, cell-based
Summary of the method: (§2)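 HL-60 cells (1.5 × 10^5) were treated at 5–25 µM for 24, 48 or 72 h and harvested. They were stained with Annexin V-FITC for 10 min in HEPES/CaCl2/NaCl binding buffer, washed, briefly stained with PI (1 mg/mL) and analysed by flow cytometry for apoptosis and necrosis. Mean ± SD, n ≥ 3.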

[4] = tested on: HL-60; assay: Antiproliferative activity against human HL60 cells assessed as cell number at 25 uM incubated for 72 hrs by Coulter counting method; format: functional
Summary of the method: (§3)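 HL-60 cells in RPMI with 10% heat-inactivated FCS, antibiotics and amphotericin, 37 °C, 5% CO2, seeded in 60 mm dishes. Compound added at 5, 15 or 25 µM for 24, 48 or 72 h. Absolute cell counts taken by Coulter counter and expressed as percentage of untreated control. Mean ± SD of at least three independent experiments; one-way ANOVA with Tukey test, p < 0.05.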

[5] = tested on: HL-60; assay: Antiproliferative activity against human HL60 cells assessed as cell number at 15 uM incubated for 72 hrs by Coulter counting method; format: functional; summary of the method: as §3
[6] = tested on: HL-60; assay: Antiproliferative activity against human HL60 cells assessed as cell number at 5 uM incubated for 72 hrs by Coulter counting method; format: functional; summary of the method: as §3
[7] = tested on: HL-60; assay: Antiproliferative activity against human HL60 cells assessed as cell number at 15 uM incubated for 48 hrs by Coulter counting method; format: functional; summary of the method: as §3
[8] = tested on: HL-60; assay: Antiproliferative activity against human HL60 cells assessed as cell number at 25 uM incubated for 48 hrs by Coulter counting method; format: functional; summary of the method: as §3
[9] = tested on: HL-60; assay: Antiproliferative activity against human HL60 cells assessed as cell number at 5 uM incubated for 48 hrs by Coulter counting method; format: functional; summary of the method: as §3
[10] = tested on: HL-60; assay: Antiproliferative activity against human HL60 cells assessed as cell number at 15 uM incubated for 24 hrs by Coulter counting method; format: functional; summary of the method: as §3
[11] = tested on: HL-60; assay: Antiproliferative activity against human HL60 cells assessed as cell number at 25 uM incubated for 24 hrs by Coulter counting method; format: functional; summary of the method: as §3
[12] = tested on: HL-60; assay: Antiproliferative activity against human HL60 cells assessed as cell number at 5 uM incubated for 24 hrs by Coulter counting method; format: functional; summary of the method: as §3
[13] = target: T1, DNA topoisomerase 1 (Homo sapiens) (UniProt P11387); assay: Inhibition of human topoisomerase 1 assessed as reduction in pBR322 DNA relaxation of relaxation at 5 uM by DNA unwinding assay
T1 sequence (whole entry): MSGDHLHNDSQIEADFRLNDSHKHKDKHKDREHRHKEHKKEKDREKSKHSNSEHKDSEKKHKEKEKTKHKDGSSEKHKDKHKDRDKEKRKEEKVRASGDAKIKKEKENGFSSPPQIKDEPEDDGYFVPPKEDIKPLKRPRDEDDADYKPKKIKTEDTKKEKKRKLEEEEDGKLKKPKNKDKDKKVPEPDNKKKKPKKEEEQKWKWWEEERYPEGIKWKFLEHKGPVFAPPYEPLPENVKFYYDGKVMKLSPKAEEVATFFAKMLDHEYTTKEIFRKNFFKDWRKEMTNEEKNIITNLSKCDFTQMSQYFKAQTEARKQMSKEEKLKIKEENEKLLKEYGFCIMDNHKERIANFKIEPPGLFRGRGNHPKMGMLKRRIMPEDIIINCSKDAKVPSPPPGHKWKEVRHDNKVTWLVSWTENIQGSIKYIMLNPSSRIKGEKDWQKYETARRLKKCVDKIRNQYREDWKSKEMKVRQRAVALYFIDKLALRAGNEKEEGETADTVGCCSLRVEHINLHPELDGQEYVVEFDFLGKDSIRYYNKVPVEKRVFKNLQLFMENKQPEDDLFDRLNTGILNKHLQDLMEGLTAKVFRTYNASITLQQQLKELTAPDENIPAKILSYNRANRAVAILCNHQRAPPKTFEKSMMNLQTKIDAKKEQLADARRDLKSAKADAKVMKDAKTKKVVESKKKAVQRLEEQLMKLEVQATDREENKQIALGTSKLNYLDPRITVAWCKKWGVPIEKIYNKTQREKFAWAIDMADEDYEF

[14] = target: T1, DNA topoisomerase 1 (Homo sapiens); assay: Inhibition of human topoisomerase 1 assessed as reduction in pBR322 DNA relaxation of relaxation at 60 uM by DNA unwinding assay
[15] = tested on: Nucleic Acid; assay: Binding affinity to Escherichia coli pUC19 DNA assessed as reduction in DNA mobility to 5 to 80 uM by EMSA; format: nucleic-acid assay
Summary of the method: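 Supercoiled pUC19 plasmid incubated with compound at 5, 20, 40, 60 or 80 µM. Native agarose gel electrophoresis run with no ethidium bromide in the gel; band mobility was then read.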

[16] = tested on: Nucleic Acid; assay: Binding affinity to calf thymus DNA increase in DNA viscosity at 12 to 60 uM by viscosimetric titration assay; format: nucleic-acid assay; details: Bos taurus
Summary of the method: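 Relative viscosity of ctDNA (3.11 × 10^-8 M) with compound at 12–60 × 10^-6 M was measured by automated microviscometry in a 1.6 mm capillary at 25 °C, in 10 mM Tris, pH 7.4. Solution density was also measured.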

[17] = tested on: Nucleic Acid; assay: Binding affinity to calf thymus DNA at 6.5 uM by CD spectroscopy; format: nucleic-acid assay; details: Bos taurus
Summary of the method: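 CD spectra were recorded in 1 mm quartz cuvettes in 0.01 M Tris, pH 7.4, with 6.52 µM compound and ctDNA. Each spectrum is the mean of three scans after buffer background subtraction.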

[18] = tested on: Nucleic Acid; assay: Binding affinity to calf thymus DNA by spectrofluorimetric titration assay; format: nucleic-acid assay; details: Bos taurus
Summary of the method: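 Fluorescence titration at 25 °C in 0.01 M Tris, pH 7.4. Compound (9.58 × 10^-6 M) was titrated with ctDNA from 0 to 2.57 × 10^-4 M bp, excited at 384 nm, and emission recorded from 400 to 600 nm. K and n were obtained from McGhee–von Hippel fits of Scatchard data.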

[19] = tested on: Nucleic Acid; assay: Binding affinity to calf thymus DNA assessed as melting temperature at 12.4 uM by thermal denaturation study; format: nucleic-acid assay; details: Bos taurus
[20] = tested on: HL-60; assay: Induction of necrosis in human HL60 cells at 5 to 25 uM incubated for 72 hrs by AnnexinV/propidium iodide staining method; format: functional, cell-based
Summary of the method: (§4)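 HL-60 cells (1.5 × 10^5) were exposed to compound, then stained 10 min with Annexin V-FITC in HEPES/CaCl2/NaCl binding buffer. Cells were washed, briefly stained with propidium iodide and analysed by flow cytometry for apoptotic and necrotic fractions. Mean ± SD of at least three independent experiments.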

[21] = tested on: HL-60; assay: Induction of necrosis in human HL60 cells at 5 to 25 uM incubated for 24 hrs by AnnexinV/propidium iodide staining method; format: functional, cell-based; summary of the method: as §4
[22] = tested on: HL-60; assay: Induction of apoptosis in human HL60 cells at 5 to 25 uM incubated for 48 hrs by AnnexinV/propidium iodide staining method; format: functional, cell-based; summary of the method: as §2
[23] = tested on: HL-60; assay: Induction of apoptosis in human HL60 cells at 5 to 25 uM incubated for 72 hrs by AnnexinV/propidium iodide staining method; format: functional, cell-based; summary of the method: as §2
[24] = tested on: HL-60; assay: Induction of necrosis in human HL60 cells at 5 to 25 uM incubated for 48 hrs by AnnexinV/propidium iodide staining method; format: functional, cell-based; summary of the method: as §4
[25] = tested on: HL-60; assay: Induction of caspase-3 activation in human HL60 cells at 25 uM incubated for 72 hrs by FACS assay; format: functional
Summary of the method: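 HL-60 cells were treated for 72 h, washed in cold PBS, fixed and permeabilized for 20 min on ice. They were incubated with a FITC anti-active caspase-3 antibody for 30 min at RT and analysed by flow cytometry. Results are the percentage of positively stained cells; mean ± SD, n ≥ 3.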

[26] = tested on: HL-60; assay: Induction of caspase-3 activation in human HL60 cells at 5 to 25 uM incubated for 24 to 72 hrs by FACS assay; format: functional, cell-based
Summary of the method: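 HL-60 cells (RPMI with 10% heat-inactivated FCS, 37 °C, 5% CO2) were seeded in dishes and treated 24, 48 or 72 h. Cells were fixed and permeabilized 20 min on ice, then stained 30 min at RT with FITC anti-active caspase-3 antibody. Read-out was the percentage of positive cells by flow cytometry. Mean ± SD of at least three independent experiments; ANOVA with Tukey.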

[27] = tested on: Nucleic Acid; assay: Binding affinity to calf thymus DNA assessed as hypochromacity at 12.8 uM by UV-visible absorption spectroscopy; details: Bos taurus

CCCCCNC(=N)Nc1ccc2cc3ccc(NC(=N)NCCCCC)cc3nc2c1.Cl.Cl.O
Drug uptake [1]: Active
Drug uptake [2]: Active
Activity [3]: inactive
Activity [4]: 48.67%
Activity [5]: 54.4%
Activity [6]: 83.3%
Activity [7]: 77.14%
Activity [8]: 67.98%
Activity [9]: 81.9%
Activity [10]: 75.2%
Activity [11]: 78.32%
Activity [12]: 76.19%
Activity [13]: Active
Topoisomerase 1 inhibition (active/inactive) [14]: Active
Activity [15]: inactive
Activity [16]: Active
Activity [17]: Active
K [18]: 2.36 ×10⁵ /M
Tm [19]: 88 °C
Activity [20]: inactive
Activity [21]: inactive
Activity [22]: inactive
Activity [23]: inactive
Activity [24]: inactive
Activity [25]: 46.8%
Activity [26]: inactive
Activity [27]: 31%

CCCCNC(=N)Nc1ccc2cc3ccc(NC(=N)NCCCC)cc3nc2c1
Activity [13]: Active
Topoisomerase 1 inhibition (active/inactive) [14]: Active
Activity [15]: Active
Activity [16]: Active
Activity [17]: Active
K [18]: 4.25 ×10⁵ /M
Tm [19]: 86 °C
Activity [27]: 17%

CCCNC(=N)Nc1ccc2cc3ccc(NC(=N)NCCC)cc3nc2c1
Activity [13]: Active
Topoisomerase 1 inhibition (active/inactive) [14]: Active
Activity [15]: Active
Activity [16]: Active
Activity [17]: Active
K [18]: 5.01 ×10⁵ /M
Tm [19]: 85 °C
Activity [27]: 32%
